Screening data (PubChem BioAssay)
In the library only some 2.2% were active in any assay of this set; here they are far more common.
DNA FID counter: counter-screen for HCV NS3 helicase inhibitors: DNA intercalator displacement; hit rate 0.17% among 290,000; DNA fluorescent intercalator displacement, fluorescence; inhibition, % at 7.9 µM; in the data active = inhibition above about 37%;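 also: higher means more ethidium bromide displaced from hairpin DNA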
GRK2 inh: human GRK2 inhibition via aptamer displacement. P25098. hit rate 0.59% among 330,000. bead flow cytometry, FAM-aptamer displacement from GRK2. inhibition of aptamer binding, % at 10 µM. AID 488847;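 active = inhibition of aptamer binding above 40%, roughly 3 SD of noise, on plates passing a quality check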;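 also: median bead fluorescence of bound FAM aptamer so fluorescent compounds give negative values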
core dimer inh: blocks dimerization of HCV core protein. TR-FRET GST/Flag-core106 dimerization, 1536-well. inhibition, % at 5 µM. hit rate 0.33% among 300,000;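 active = inhibition above the mean of all tested compounds plus 3 SD, set per screening campaign, cut at about 45% in these data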
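System – GST-tagged and Flag-tagged HCV core protein residues 1-106 · Repeats – one well for each compound · Technique – TR-FRET 671 and 617 nm emission · Doses – one concentration, 5 µM, in 0.5% DMSO · Times – 4 h, 22.5 °C incubation · Also added – Eu donor and XL665 acceptor anti-tag antibodies · Measure – percent inhibition of core106 dimerization signal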
GPR7 antag: blocks human GPR7 receptor signaling. GPR7-expressing cells, fluorescence antagonist assay. inhibition, % at 4.4 µM. hit rate 1.1% among 290,000. AID 1861; in the data active = inhibition above about 16%, passing the limit was not always enough;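 also: cells stimulated with the agonist NPW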
Target sequence (P48145 whole entry, looked up): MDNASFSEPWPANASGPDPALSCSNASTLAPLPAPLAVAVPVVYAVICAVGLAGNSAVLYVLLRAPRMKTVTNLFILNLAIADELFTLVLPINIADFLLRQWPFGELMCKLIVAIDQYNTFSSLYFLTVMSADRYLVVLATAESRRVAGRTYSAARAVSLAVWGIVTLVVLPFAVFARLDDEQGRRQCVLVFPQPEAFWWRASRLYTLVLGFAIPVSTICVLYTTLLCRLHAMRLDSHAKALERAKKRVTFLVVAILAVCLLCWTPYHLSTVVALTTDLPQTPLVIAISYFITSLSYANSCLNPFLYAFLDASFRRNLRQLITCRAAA
NS3 helicase inh: blocks Hepatitis C virus NS3 helicase unwinding; NS3 helicase DNA unwinding, Cy5 molecular beacon fluorescence; inhibition, % at 10.9 µM; hit rate 0.56% among 290,000; AID 1800;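 active = inhibition above the mean of all tested compounds plus 3 SD, set per campaign, cut at about 35% in these data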
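Material: hepatitis C virus NS3 helicase domain fragment enzyme; measured by: Cy5 fluorescence, 0 and 60 min reads; control set: DMSO and thioflavine S; incubation: 60 min unwinding reaction at 25 °C after ATP addition; read-out basis: % inhibition from 60/0 min fluorescence ratio, DMSO 0%, thioflavine S 100%; repeats: singlicate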
DAGLB inhibitor: blocks human DAGLB lipase activity | hit rate 0.059% among 340,000 | HEK293T DAGLB membrane lysate, EnzChek fluorogenic substrate | inhibition, % at 5.17 µM | AID 504411; in the data active = inhibition above about 34%
GRK2 CP1: confirmation of human GRK2 inhibitors displacing RNA aptamer. shares compounds with GRK2 inh. bead-bound GRK2, FAM-aptamer displacement, flow cytometry. aptamer displacement, % at 10 µM. hit rate 4% among 2,000. AID 504451;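 active = aptamer displacement above 40%, near three times the noise of non-fluorescent compounds, on plates passing quality checks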;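 also: negative values mostly reflect intrinsic compound fluorescence rather than true enhancement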
Aptamer quench 1: quenches fluorescent RNA aptamer, GRK2 hit artifact. Fluorescent RNA aptamer beads, quenching, flow cytometry; stronger effect = higher value. shares compounds with GRK2 inh. fluorescence change (kMESF span), kMESF (no concentration beside the values). 110 tested, under 10 active;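 active = compounds whose bead fluorescence drops by more than 37 kMESF across the dose range, marking them as dye quenchers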
Aptamer quench SP: aptamer fluorescence quenching in GRK2 counter-screen. fluorescence response (% of DMSO), % at 10 µM. 2,000 tested, under 10 active. Carboxyfluorescein RNA aptamer on beads, flow cytometry quenching; stronger effect = lower value. shares compounds with GRK2 inh. AID 504580;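 active = compounds that quench the bead-bound fluorescent RNA probe, cutting fluorescence to under half of the solvent control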;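 also: counterscreen run without GRK2 so only probe quenching by compound is measured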
A number is an active result.

Results for Cc1cc(C)nc(SCNC(=O)c2ccccc2)n1 ?
DNA FID counter: inactive; GRK2 inh: 48.0; core dimer inh: inactive; GPR7 antag: inactive; NS3 helicase inh: inactive; DAGLB inhibitor: inactive; GRK2 CP1: inactive; Aptamer quench SP: inactive

How did COCCCNc1nc(-c2ccncc2)nc2ccccc12 do in these assays?
DNA FID counter: inactive; GRK2 inh: inactive; core dimer inh: inactive; GPR7 antag: inactive; NS3 helicase inh: inactive; DAGLB inhibitor: inactive

How did CN1C[C@@H]2[C@@H]3C(=O)N(C)C(=O)[C@@H]3[C@](C)(C1=O)N2C(=O)c1ccccc1 do in these assays?
DAGLB inhibitor: inactive

Results for CCCCCOc1ccc(CSc2n[nH]c(C)n2)cc1 ?
DNA FID counter: inactive; GRK2 inh: inactive; core dimer inh: inactive; GPR7 antag: inactive; NS3 helicase inh: inactive; DAGLB inhibitor: inactive

What do the screens show for `Cc1ccc(F)cc1NC(=O)CSc1nnc(CNC(=O)c2ccco2)n1C`?
GRK2 inh: 70.0; core dimer inh: inactive; DAGLB inhibitor: inactive; GRK2 CP1: inactive; Aptamer quench SP: inactive

What do the screens show for `Cc1ccc(S(=O)(=O)Cc2ccc(C(=O)O)o2)cc1`?
DNA FID counter: inactive; GRK2 inh: 67.0; core dimer inh: inactive; GPR7 antag: inactive; NS3 helicase inh: inactive; DAGLB inhibitor: inactive; GRK2 CP1: 64.2; Aptamer quench 1: inactive; Aptamer quench SP: inactive

What do the screens show for `COc1ccc(Cn2c(C)nc3ccc([N+](=O)[O-])cc3c2=O)cc1`?
DNA FID counter: inactive; GRK2 inh: inactive; core dimer inh: inactive; GPR7 antag: inactive; NS3 helicase inh: inactive; DAGLB inhibitor: inactive

Results for COc1cccc(/C(O)=C2/C(=O)C(=O)N(Cc3ccco3)C2c2ccncc2)c1 (centres undefined) ?
DNA FID counter: inactive; GRK2 inh: inactive; core dimer inh: inactive; GPR7 antag: inactive; NS3 helicase inh: inactive; DAGLB inhibitor: inactive

Results for Cc1nc2nc(SCC(=O)NCCCN3CCCCC3)nn2c(C)c1Cc1ccccc1 ?
DNA FID counter: inactive; GRK2 inh: inactive; core dimer inh: inactive; GPR7 antag: inactive; NS3 helicase inh: inactive; DAGLB inhibitor: inactive

Results for C=C(CCO)C1=CCN(S(=O)C(C)(C)C)[C@H]1CCO (some centres undefined) ?
DAGLB inhibitor: inactive

What do the screens show for `Cc1ccc(C(=O)Cn2c(C(=O)OCCO)cc3ccccc32)cc1`?
DNA FID counter: inactive; GRK2 inh: inactive; GPR7 antag: inactive; NS3 helicase inh: inactive; DAGLB inhibitor: inactive

Results for O=C1NC(c2cccc(Br)c2)=N/C1=C\c1ccco1 ?
DNA FID counter: inactive; GRK2 inh: 50; core dimer inh: inactive; GPR7 antag: inactive; NS3 helicase inh: inactive; DAGLB inhibitor: inactive; GRK2 CP1: inactive; Aptamer quench SP: inactive

Results for CCc1ccc(-c2nc(CS(=O)CC(=O)NCCCN3CCOCC3)c(C)o2)cc1 (centres undefined) ?
DNA FID counter: inactive; GRK2 inh: inactive; core dimer inh: inactive; GPR7 antag: inactive; NS3 helicase inh: inactive; DAGLB inhibitor: inactive

What do the screens show for `Cc1nc(SCc2ccc(OCCC(C)C)cc2)n[nH]1`?
DNA FID counter: inactive; GRK2 inh: 100; core dimer inh: inactive; GPR7 antag: inactive; NS3 helicase inh: inactive; DAGLB inhibitor: inactive; GRK2 CP1: inactive; Aptamer quench SP: inactive

How did Cc1cc(C)c(C(=O)CSc2nc3ccccc3c(=O)[nH]2)cc1C do in these assays?
DNA FID counter: inactive; GRK2 inh: inactive; core dimer inh: inactive; GPR7 antag: inactive; NS3 helicase inh: inactive; DAGLB inhibitor: inactive

What do the screens show for `O=C(Nc1ccc(NC(=S)NC(=O)c2ccccc2Cl)cc1)c1cccc(Cl)c1`?
DNA FID counter: inactive; GRK2 inh: inactive; core dimer inh: inactive; GPR7 antag: inactive; NS3 helicase inh: inactive; DAGLB inhibitor: inactive

How did O=C(O)c1cc(-c2ccc(/C=C3\NC(=O)N(c4ccc(Cl)cc4)C3=O)o2)ccc1Cl do in these assays?
DNA FID counter: inactive; GRK2 inh: 50.0; core dimer inh: inactive; GPR7 antag: inactive; NS3 helicase inh: inactive; DAGLB inhibitor: inactive; GRK2 CP1: inactive; Aptamer quench SP: inactive

How did O=C(c1ccc(Cl)cc1)N1CCC(C(=O)N2CCCc3ccccc32)CC1 do in these assays?
DNA FID counter: inactive; GRK2 inh: inactive; core dimer inh: inactive; GPR7 antag: inactive; NS3 helicase inh: inactive; DAGLB inhibitor: inactive

Results for O=C(O)c1cc(-c2ccc(/C=C3\NC(=O)N(c4ccccc4)C3=O)o2)ccc1Cl ?
DNA FID counter: inactive; GRK2 inh: 86.0; core dimer inh: inactive; GPR7 antag: inactive; NS3 helicase inh: inactive; DAGLB inhibitor: inactive; GRK2 CP1: inactive; Aptamer quench SP: inactive

How did N=c1c(C(=O)NC2CCCCC2)cc2c(=O)n3ccccc3nc2n1Cc1ccccc1 do in these assays?
DNA FID counter: inactive; GRK2 inh: inactive; core dimer inh: inactive; GPR7 antag: inactive; NS3 helicase inh: inactive; DAGLB inhibitor: inactive

Results for Cn1c(Cc2ccccc2)nnc1SCC(=O)NC1CCCCC1 ?
DNA FID counter: inactive; GRK2 inh: inactive; core dimer inh: inactive; GPR7 antag: inactive; NS3 helicase inh: inactive; DAGLB inhibitor: inactive

Results for O=S(=O)(NC1CC(NS(=O)(=O)OCC(Cl)(Cl)Cl)C2CCCCC12)OCC(Cl)(Cl)Cl (centres undefined) ?
DNA FID counter: inactive; GRK2 inh: 74; core dimer inh: inactive; GPR7 antag: inactive; NS3 helicase inh: inactive; DAGLB inhibitor: inactive; GRK2 CP1: inactive; Aptamer quench SP: inactive

What do the screens show for `CCn1c(SCC(=O)N2CCc3ccccc3C2)nc2c1c(=O)n(C)c(=O)n2C`?
DNA FID counter: inactive; GRK2 inh: inactive; core dimer inh: inactive; GPR7 antag: inactive; NS3 helicase inh: inactive; DAGLB inhibitor: inactive

Results for COc1ccc(S(=O)(=O)NCC(c2ccc(F)cc2)N2CCN(C)CC2)cc1 (centres undefined) ?
GRK2 inh: 76; core dimer inh: inactive; DAGLB inhibitor: inactive; GRK2 CP1: 46; Aptamer quench 1: inactive; Aptamer quench SP: inactive

Results for CCc1ccc(CN(C)CC(=O)Nc2ccc(S(=O)(=O)N3CCOCC3)cc2)cc1 ?
GRK2 inh: 99.0; DAGLB inhibitor: inactive; GRK2 CP1: inactive; Aptamer quench SP: inactive

Results for CCOC(=O)CSc1nnc(CSc2nc3sc4c(c3c(=O)[nH]2)CCC4)n1C ?
DNA FID counter: inactive; GRK2 inh: 67; core dimer inh: inactive; GPR7 antag: inactive; NS3 helicase inh: inactive; DAGLB inhibitor: inactive; GRK2 CP1: inactive; Aptamer quench SP: inactive
